{"source": "ChEMBL document CHEMBL3525987", "about": "“Assessment of exposure of metabolites in preclinical species and humans at steady state from the single-dose radiolabeled absorption, distribution, metabolism, and excretion studies: a case study” (Drug Metab Dispos, 2012)", "conditions_in_all_cases": "in vivo", "key": {"Homo sapiens [1]": {"system": "Homo sapiens", "assay": "Tmax as total radioactivity in human plasma at 100 mg, po administered as single dose by LC-MS/MS analysis", "type": "ADME, organism-based", "set-up": "dosed compound name [14C]lixivaptan", "in_short": "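Single oral 100 mg [14C]drug to healthy male volunteers; plasma at 0.25-144 h. Parent by validated LC-MS/MS, total radioactivity by LSC as ng-equiv/ml; Tmax from observed data; t1/2 = 0.693/kel from log-linear terminal regression.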"}, "Rattus norvegicus [2]": {"system": "Rattus norvegicus", "assay": "AUC(0 to infinity) as total radioactivity in female Sprague-Dawley rat plasma at 10 mg/kg, po administered as single dose via gavage […]", "type": "ADME, organism-based", "set-up": "time infinity, dose 10 mg/kg, dosed compound name [14C]lixivaptan, route oral", "in_short": "(§1)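 Jugular-cannulated Sprague-Dawley rats (5/gender) were fasted 18 h and gavaged once with 10 mg/kg [14C]lixivaptan suspended in water/pluronic F68. K2EDTA blood was taken at 0.25–168 h, with donor blood replaced from 1 h on. Total radioactivity was read by LSC (ng-equiv/ml) and parent by validated LC-MS/MS. Noncompartmental Cmax, log-linear kel and trapezoidal AUC followed.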"}, "Homo sapiens [3]": {"system": "Homo sapiens", "assay": "Total drug recovery in human at […], po administered as single dose measured after 168 hrs by liquid scintillation counting", "type": "ADME, organism-based", "set-up": "dosed compound name [14C]lixivaptan, route oral", "in_short": "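Healthy male volunteers given a single 100 mg (200 μCi) oral dose as 2×50-mg capsules with 250 ml water, fasted ≥10 h before and 4 h after dosing. Urine collected at 0-4, 4-8, 8-12, 12-24 h, then every 24 h to 168 h; feces collected as passed to 168 h. Feces homogenized (20% w/w) and combusted; radioactivity measured by LSC.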"}, "Rattus norvegicus [4]": {"system": "Rattus norvegicus", "assay": "Drug recovery in cage wash/debris of male Sprague-Dawley rat at 10 mg/kg, po administered as single dose via gavage measured after 168 hrs by liquid scintillation counting", "type": "ADME, organism-based", "set-up": "dose 10 mg/kg, dosed compound name [14C]lixivaptan, route oral", "in_short": "(§2)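 Intact SD rats (3/gender) dosed by gavage with [14C]drug 10 mg/kg (10 ml/kg, pluronic F68/water), housed in metabolism cages; urine and feces at 0-8, 8-24 h, then every 24 h to 7 days. Urine counted by LSC; feces homogenized 20% w/w in water, combusted, trapped CO2 counted; cage wash/debris included; % of dose.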"}, "Rattus norvegicus [5]": {"system": "Rattus norvegicus", "assay": "Total Drug recovery in male Sprague-Dawley rat at 10 mg/kg, po administered as single dose via gavage measured after 168 hrs by liquid scintillation counting", "type": "ADME, organism-based", "set-up": "dose 10 mg/kg, dosed compound name [14C]lixivaptan, route oral", "in_short": "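Intact rats, 3/gender, given [14C]drug as a suspension in deionized water with pluronic F68 (10 ml/kg, ~29.8 μCi/mg), fasted 18 h before dosing, fed 4 h after. Urine and feces collected at 0-8, 8-24 h, then every 24 h for 7 days. Feces homogenized, combusted and counted; urine counted by LSC in duplicate. Recovery is % of dose, including cage wash/debris.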"}, "Rattus norvegicus [6]": {"system": "Rattus norvegicus", "assay": "Drug recovery in cage wash/debris of female Sprague-Dawley rat at 10 mg/kg, po administered as single dose via gavage measured after 168 hrs by liquid scintillation counting", "type": "ADME, organism-based", "set-up": "dose 10 mg/kg, dosed compound name [14C]lixivaptan, route oral", "in_short": "as §2"}, "Rattus norvegicus [7]": {"system": "Rattus norvegicus", "assay": "Total drug recovery in bile duct-cannulated male Sprague-Dawley rat at 10 mg/kg, po administered as single dose via gavage measured from 0 to 48 hrs by liquid scintillation counting", "type": "ADME, organism-based", "set-up": "dose 10 mg/kg, dosed compound name [14C]lixivaptan, route oral", "in_short": "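Male BDC rats (n=5) given oral [14C]drug as a suspension in deionized water with pluronic F68 (10 ml/kg). Drinking water supplemented with bile salts, NaCl and KCl. Bile collected on wet ice at 0-4, 4-8, 8-24 and 24-48 h. Duplicate aliquots counted by LSC; recovery expressed as % of dose in bile.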"}, "Homo sapiens [8]": {"system": "Homo sapiens", "assay": "AUC (0 to 24 hrs) in human at 100 mg, po administered as single dose", "type": "ADME, organism-based, Plasma", "set-up": "time < 24 hr, dose 100 mg, route oral, dosed compound name [14C]lixivaptan", "in_short": "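Healthy young men fasted 10 h and took one oral dose of [14C]lixivaptan, 100 mg (200 µCi) as two capsules with water, eating 4 h later. Plasma from each subject at 0.5, 2, 4, 8, 12, 24 and 36 h was acetonitrile-extracted and profiled by C18 radio-HPLC (formic acid/acetonitrile gradient) with flow detection. Component concentrations were % of radioactivity × total plasma radioactivity, giving AUC0-24 in ng-equiv.h/ml.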"}, "Canis familiaris [9]": {"system": "Canis familiaris", "assay": "AUC (0 to 24 hrs) in beagle dog at 10 mg/kg, po administered as single dose", "type": "ADME, organism-based, Canis lupus familiaris, Plasma", "set-up": "time < 24 hr, dose 10 mg/kg, dosed compound name [14C]lixivaptan, route oral", "in_short": "(§3)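 Four male beagles fasted 18 h were gavaged once with [14C]lixivaptan at 10 mg/kg (2 ml/kg). The 5.0 mg/ml suspension was in deionized water with pluronic F68 (1.04 µCi/mg). Jugular K2EDTA plasma was taken at 2, 8 and 24 h and extracted twice with 2 volumes of acetonitrile. Profiling used C18 radio-HPLC (ammonium formate/acetonitrile gradient) with on-line flow scintillation detection. Each peak is reported as percent of plasma radioactivity.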"}, "Rattus norvegicus [10]": {"system": "Rattus norvegicus", "assay": "AUC (0 to 24 hrs) in male Sprague-Dawley rat at 10 mg/kg, po administered as single dose via gavage", "type": "ADME, organism-based, Plasma", "set-up": "time < 24 hr, dose 10 mg/kg, dosed compound name [14C]lixivaptan, route oral", "in_short": "(§4)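 Sprague-Dawley rats (9/gender) were fasted 18 h and gavaged once with [14C]lixivaptan at 10 mg/kg (10 ml/kg), about 29.8 µCi/mg, suspended in deionized water with pluronic F68. Plasma came by cardiac puncture under isoflurane at 1, 8 and 24 h (3/gender/time) and was extracted twice with 2 volumes of acetonitrile. C18 radio-HPLC with a flow scintillation detector gave percent of plasma radioactivity per peak.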"}, "Rattus norvegicus [11]": {"system": "Rattus norvegicus", "assay": "Half life as total radioactivity in male Sprague-Dawley rat plasma at 10 mg/kg, po administered as single dose via gavage by LC-MS/MS analysis", "type": "ADME, organism-based", "set-up": "dose 10 mg/kg, dosed compound name [14C]lixivaptan, route oral", "in_short": "(§5)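 Jugular-vein cannulated SD rats (5/gender) given gavage [14C]drug 10 mg/kg in pluronic F68/water; K2EDTA blood 0.25-168 h with donor blood replacement. Parent by validated LC-MS/MS, radioactivity by LSC; Tmax observed; t1/2 = 0.693/kel by terminal log-linear regression.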"}, "Rattus norvegicus [12]": {"system": "Rattus norvegicus", "assay": "AUC(0 to infinity) as total radioactivity in male Sprague-Dawley rat plasma at 10 mg/kg, po administered as single dose via gavage […]", "type": "ADME, organism-based", "set-up": "time infinity, dose 10 mg/kg, dosed compound name [14C]lixivaptan, route oral", "in_short": "as §1"}, "Rattus norvegicus [13]": {"system": "Rattus norvegicus", "assay": "Half life as total radioactivity in female Sprague-Dawley rat plasma at 10 mg/kg, po administered as single dose via gavage by LC-MS/MS analysis", "type": "ADME, organism-based", "set-up": "dose 10 mg/kg, dosed compound name [14C]lixivaptan, route oral", "in_short": "as §5"}, "Canis familiaris [14]": {"system": "Canis familiaris", "assay": "AUC(0 to t) as total radioactivity in male beagle dog plasma at 10 mg/kg, po administered as single dose by LC-MS/MS analysis", "type": "ADME, organism-based, Canis lupus familiaris", "set-up": "dose 10 mg/kg, dosed compound name [14C]lixivaptan, route oral", "in_short": "(§6)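 Four male beagles were fasted 18 h and gavaged once with 10 mg/kg (2 ml/kg) [14C]lixivaptan as a 5.0 mg/ml water/pluronic F68 suspension. Jugular K2EDTA blood was sampled from 0.25 to 168 h. Plasma total radioactivity was counted by LSC as ng-equiv/ml and lixivaptan by validated LC-MS/MS. Noncompartmental Cmax, t1/2 and trapezoidal AUC were derived.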"}, "Canis familiaris [15]": {"system": "Canis familiaris", "assay": "AUC(0 to infinity) as total radioactivity in male beagle dog plasma at 10 mg/kg, po administered as single dose by LC-MS/MS analysis", "type": "ADME, organism-based, Canis lupus familiaris", "set-up": "time infinity, dose 10 mg/kg, dosed compound name [14C]lixivaptan, route oral", "in_short": "as §6"}, "Rattus norvegicus [16]": {"system": "Rattus norvegicus", "assay": "Drug level in female Sprague-Dawley rat plasma at 10 mg/kg, po administered as single dose via gavage measured after 8 hrs by liquid scintillation counting", "type": "ADME, organism-based", "set-up": "dose 10 mg/kg, dosed compound name [14C]lixivaptan, route oral", "in_short": "as §4"}, "Canis familiaris [17]": {"system": "Canis familiaris", "assay": "Drug level in beagle dog plasma at 10 mg/kg, po administered as single dose measured after 24 hrs by liquid scintillation counting", "type": "ADME, organism-based, Canis lupus familiaris", "set-up": "dose 10 mg/kg, dosed compound name [14C]lixivaptan, route oral", "in_short": "as §3"}}, "data": [{"smiles": "Cc1ccc(F)cc1[14C](=O)Nc1ccc(C(=O)N2Cc3cccn3Cc3ccccc32)c(Cl)c1", "values": [{"measurement": "Tmax", "setting": "Homo sapiens [1]", "value": 1.2, "unit": "h"}, {"measurement": "AUC", "setting": "Rattus norvegicus [2]", "value": 37200, "unit": "ng.Eq.hr/ml"}, {"measurement": "Radiolabel recovery", "setting": "Homo sapiens [3]", "value": 84.2, "unit": "%"}, {"measurement": "Radiolabel recovery", "setting": "Rattus norvegicus [4]", "value": 2.2, "unit": "%"}, {"measurement": "Radiolabel recovery", "setting": "Rattus norvegicus [5]", "value": 99, "unit": "%"}, {"measurement": "Radiolabel recovery", "setting": "Rattus norvegicus [6]", "value": 3.51, "unit": "%"}, {"measurement": "Radiolabel recovery", "setting": "Rattus norvegicus [7]", "value": 65.4, "unit": "%"}, {"measurement": "AUC", "setting": "Homo sapiens [8]", "value": 1860, "unit": "ng.Eq.hr/ml"}, {"measurement": "AUC", "setting": "Canis familiaris [9]", "value": 11200, "unit": "ng.Eq.hr/ml"}, {"measurement": "AUC", "setting": "Rattus norvegicus [10]", "value": 632, "unit": "ng.Eq.hr/ml"}, {"measurement": "t1/2", "setting": "Rattus norvegicus [11]", "value": 36.6, "unit": "h"}, {"measurement": "AUC", "setting": "Rattus norvegicus [12]", "value": 67100, "unit": "ng.Eq.hr/ml"}, {"measurement": "t1/2", "setting": "Rattus norvegicus [13]", "value": 33.6, "unit": "h"}, {"measurement": "AUCt", "setting": "Canis familiaris [14]", "value": 82800, "unit": "ng.Eq.hr/ml"}, {"measurement": "AUC", "setting": "Canis familiaris [15]", "value": 94900, "unit": "ng.Eq.hr/ml"}, {"measurement": "Compound recovery", "setting": "Rattus norvegicus [16]", "value": 12.2, "unit": "%"}, {"measurement": "Compound recovery", "setting": "Canis familiaris [17]", "value": 7.4, "unit": "%"}]}]}
